In ChEMBL document CHEMBL1151428, “Capability of 11 antipneumococcal antibiotics to select for resistance by multistep and single-step methodologies” (2007):
Values after ≈ are worked out from the molar mass of the structure shown.

Assays:
Format in all cases: functional
Streptococcus pneumoniae [1] = test: Antimicrobial activity against drug-resistant Streptococcus pneumoniae isolate 24 after 50 passages by multi-step resistance selection technique
Procedure, shortened: (§1)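 Daily serial passage in subinhibitory drug levels in 1 ml cation-adjusted Mueller-Hinton broth with 5% lysed horse blood; fresh broth for tigecycline. Each day, 10 μl were taken from the tube one to two dilutions below the MIC whose turbidity matched the growth control, and used to set the next MIC. MIC by macrodilution.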

Streptococcus pneumoniae [2] = test: Antimicrobial activity against drug-resistant Streptococcus pneumoniae isolate 1635 after 49 passages with clarithromycin measured after 10 antibiotic-free subculture by multi-step resistance selection technique
Streptococcus pneumoniae [3] = test: Antimicrobial activity against drug-resistant Streptococcus pneumoniae isolate 1635 after 50 passages by multi-step resistance selection technique; procedure, shortened: as §1
Streptococcus pneumoniae [4] = test: Antimicrobial activity against drug-resistant Streptococcus pneumoniae isolate 1635 by NCCLS M7-A7 method
Streptococcus pneumoniae [5] = test: Antimicrobial activity against drug-resistant Streptococcus pneumoniae isolate 3243 after 20 passages with moxifloxacin measured after 10 antibiotic-free subculture by multi-step resistance selection technique
Procedure, shortened: (§2)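 Mutants selected by daily broth passage in subinhibitory drug in cation-adjusted Mueller-Hinton broth with 5% lysed horse blood. Stability was tested by 10 daily passages on blood agar without antibiotic, then macrodilution MIC.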

Streptococcus pneumoniae [6] = test: Antimicrobial activity against drug-resistant Streptococcus pneumoniae isolate 3243 after 33 passages with azithromycin measured after 10 antibiotic-free subculture by multi-step resistance selection technique; procedure, shortened: as §2
Streptococcus pneumoniae [7] = test: Antimicrobial activity against drug-resistant Streptococcus pneumoniae isolate 3243 after 29 passages with Telithromycin measured after 10 antibiotic-free subculture by multi-step resistance selection technique; procedure, shortened: as §2
Streptococcus pneumoniae [8] = test: Antimicrobial activity against drug-resistant Streptococcus pneumoniae isolate 3243 by NCCLS M7-A7 method
Streptococcus pneumoniae [9] = test: Antimicrobial activity against drug-resistant Streptococcus pneumoniae isolate 3676 after 50 passages with moxifloxacin measured after 10 antibiotic-free subculture by multi-step resistance selection technique
Streptococcus pneumoniae [10] = test: Antimicrobial activity against drug-resistant Streptococcus pneumoniae isolate 3274 after 50 passages by multi-step resistance selection technique; procedure, shortened: as §1
Streptococcus pneumoniae [11] = test: Antimicrobial activity against drug-resistant Streptococcus pneumoniae isolate 3274 by NCCLS M7-A7 method
Streptococcus pneumoniae [12] = test: Antimicrobial activity against drug-resistant Streptococcus pneumoniae isolate 2527 after 14 passages with gemifloxacin measured after 10 antibiotic-free subculture by multi-step resistance selection technique; procedure, shortened: as §2
Streptococcus pneumoniae [13] = test: Antimicrobial activity against drug-resistant Streptococcus pneumoniae isolate 2527 after 20 passages with azithromycin measured after 10 antibiotic-free subculture by multi-step resistance selection technique; procedure, shortened: as §2
Streptococcus pneumoniae [14] = test: Antimicrobial activity against drug-resistant Streptococcus pneumoniae isolate 2527 by NCCLS M7-A7 method
Streptococcus pneumoniae [15] = test: Antimicrobial activity against drug-resistant Streptococcus pneumoniae isolate 2527 after 50 passages by multi-step resistance selection technique
Procedure, shortened: (§3)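 Daily serial passage in subinhibitory drug levels in 1 ml cation-adjusted Mueller-Hinton broth with 5% lysed horse blood; fresh broth for tigecycline. Each day, 10 μl were taken from the tube one to two dilutions below the MIC whose turbidity matched the growth control, and used to set the next MIC. […] MIC by macrodilution.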

Streptococcus pneumoniae [16] = test: Antimicrobial activity against drug-resistant Streptococcus pneumoniae isolate 3665 after 50 passages by multi-step resistance selection technique
Procedure, shortened: (§4)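 Daily serial passage in broth at subinhibitory drug levels: 1 ml cation-adjusted Mueller-Hinton broth with 5% lysed horse blood; fresh broth for tigecycline. Each day 10 μl inoculum taken from the tube one to two dilutions below MIC matching growth-control turbidity, used to set next MIC. Continued until ≥8-fold MIC rise, minimum 14, maximum 50 passages; MIC read by macrodilution.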

Streptococcus pneumoniae [17] = test: Antimicrobial activity against drug-resistant Streptococcus pneumoniae isolate 3665 by NCCLS M7-A7 method
Streptococcus pneumoniae [18] = test: Antimicrobial activity against drug-resistant Streptococcus pneumoniae isolate 1077 after 15 passages with Telithromycin measured after 10 antibiotic-free subculture by multi-step resistance selection technique; procedure, shortened: as §2
Streptococcus pneumoniae [19] = test: Antimicrobial activity against drug-resistant Streptococcus pneumoniae isolate 1076 after 35 passages with moxifloxacin measured after 10 antibiotic-free subculture by multi-step resistance selection technique; procedure, shortened: as §2
Streptococcus pneumoniae [20] = test: Antimicrobial activity against drug-resistant Streptococcus pneumoniae isolate 1076 after 14 passages with Telithromycin measured after 10 antibiotic-free subculture by multi-step resistance selection technique; procedure, shortened: as §2
Streptococcus pneumoniae [21] = test: Antimicrobial activity against drug-resistant Streptococcus pneumoniae isolate 1076 by NCCLS M7-A7 method
Streptococcus pneumoniae [22] = test: Antimicrobial activity against drug-resistant Streptococcus pneumoniae isolate 1076 after 50 passages by multi-step resistance selection technique; procedure, shortened: as §3
Streptococcus pneumoniae [23] = test: Antimicrobial activity against drug-resistant Streptococcus pneumoniae isolate 3009 after 19 passages with moxifloxacin measured after 10 antibiotic-free subculture by multi-step resistance selection technique; procedure, shortened: as §2
Streptococcus pneumoniae [24] = test: Antimicrobial activity against drug-resistant Streptococcus pneumoniae isolate 3009 after 21 passages with gemifloxacin measured after 10 antibiotic-free subculture by multi-step resistance selection technique; procedure, shortened: as §2
Streptococcus pneumoniae [25] = test: Antimicrobial activity against drug-resistant Streptococcus pneumoniae isolate 3009 after 25 passages with clarithromycin measured after 10 antibiotic-free subculture by multi-step resistance selection technique
Streptococcus pneumoniae [26] = test: Antimicrobial activity against drug-resistant Streptococcus pneumoniae isolate 3009 by NCCLS M7-A7 method
Streptococcus pneumoniae [27] = test: Antimicrobial activity against drug-resistant Streptococcus pneumoniae isolate 3009 after 50 passages by multi-step resistance selection technique; procedure, shortened: as §3
Streptococcus pneumoniae [28] = test: Antimicrobial activity against drug-resistant Streptococcus pneumoniae isolate 37 by NCCLS M7-A7 method
Streptococcus pneumoniae [29] = test: Antimicrobial activity against drug-resistant Streptococcus pneumoniae isolate 37 after 50 passages by multi-step resistance selection technique
Procedure, shortened: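 Daily serial passage in broth at subinhibitory drug levels: 1 ml cation-adjusted Mueller-Hinton broth with 5% lysed horse blood; fresh broth for tigecycline. Each day 10 μl inoculum taken from the tube one to two dilutions below MIC matching growth-control turbidity, used to set next MIC.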

Streptococcus pneumoniae [30] = test: Antimicrobial activity against drug-resistant Streptococcus pneumoniae isolate 37 after 14 passages with Telithromycin measured after 10 antibiotic-free subculture by multi-step resistance selection technique
Streptococcus pneumoniae [31] = test: Antimicrobial activity against drug-resistant Streptococcus pneumoniae isolate 3413 by NCCLS M7-A7 method
Streptococcus pneumoniae [32] = test: Antimicrobial activity against drug-resistant Streptococcus pneumoniae isolate 3413 after 50 passages by multi-step resistance selection technique; procedure, shortened: as §1
Streptococcus pneumoniae [33] = test: Antimicrobial activity against drug-resistant Streptococcus pneumoniae isolate 3413 after 30 passages with Telithromycin measured after 10 antibiotic-free subculture by multi-step resistance selection technique; procedure, shortened: as §2
Streptococcus pneumoniae [34] = test: Antimicrobial activity against drug-resistant Streptococcus pneumoniae isolate 3676 after 44 passages with clarithromycin measured after 10 antibiotic-free subculture by multi-step resistance selection technique
Streptococcus pneumoniae [35] = test: Antimicrobial activity against drug-resistant Streptococcus pneumoniae isolate 3676 after 50 passages by multi-step resistance selection technique; procedure, shortened: as §4
Streptococcus pneumoniae [36] = test: Antimicrobial activity against drug-resistant Streptococcus pneumoniae isolate 3665 after 38 passages with moxifloxacin measured after 10 antibiotic-free subculture by multi-step resistance selection technique
Streptococcus pneumoniae [37] = test: Antimicrobial activity against drug-resistant Streptococcus pneumoniae isolate 3665 after 26 passages with clarithromycin measured after 10 antibiotic-free subculture by multi-step resistance selection technique
Streptococcus pneumoniae [38] = test: Antimicrobial activity against drug-resistant Streptococcus pneumoniae isolate 3665 after 14 passages with Telithromycin measured after 10 antibiotic-free subculture by multi-step resistance selection technique

CO/N=C(\C(=O)N[C@@H]1C(=O)N2C(C(=O)O)=C(CSc3nc(=O)c(O)nn3C)CS[C@H]12)c1csc(N)n1 [CEFTRIAXONE]
MIC (Streptococcus pneumoniae [1]): 2 µg/mL (≈ 3.61 µM)
MIC (Streptococcus pneumoniae [2]): 0.016 µg/mL (≈ 0.0289 µM)
MIC (Streptococcus pneumoniae [3]): 0.03 µg/mL (≈ 0.0541 µM)
MIC (Streptococcus pneumoniae [4]): 0.016 µg/mL (≈ 0.0289 µM)
MIC (Streptococcus pneumoniae [5]): 0.06 µg/mL (≈ 0.108 µM)
MIC (Streptococcus pneumoniae [6]): 0.125 µg/mL (≈ 0.225 µM)
MIC (Streptococcus pneumoniae [7]): 0.125 µg/mL (≈ 0.225 µM)
MIC (Streptococcus pneumoniae [8]): 0.125 µg/mL (≈ 0.225 µM)
MIC (Streptococcus pneumoniae [9]): 0.03 µg/mL (≈ 0.0541 µM)
MIC (Streptococcus pneumoniae [10]): 0.25 µg/mL (≈ 0.451 µM)
MIC (Streptococcus pneumoniae [11]): 0.125 µg/mL (≈ 0.225 µM)
MIC (Streptococcus pneumoniae [12]): 1 µg/mL (≈ 1.8 µM)
MIC (Streptococcus pneumoniae [13]): 2 µg/mL (≈ 3.61 µM)
MIC (Streptococcus pneumoniae [14]): 2 µg/mL (≈ 3.61 µM)
MIC (Streptococcus pneumoniae [15]): 8 µg/mL (≈ 14.4 µM)
MIC (Streptococcus pneumoniae [16]): 0.06 µg/mL (≈ 0.108 µM)
MIC (Streptococcus pneumoniae [17]): 0.06 µg/mL (≈ 0.108 µM)
MIC (Streptococcus pneumoniae [18]): 0.016 µg/mL (≈ 0.0289 µM)
MIC (Streptococcus pneumoniae [19]): 0.016 µg/mL (≈ 0.0289 µM)
MIC (Streptococcus pneumoniae [20]): 0.03 µg/mL (≈ 0.0541 µM)
MIC (Streptococcus pneumoniae [21]): 0.016 µg/mL (≈ 0.0289 µM)
MIC (Streptococcus pneumoniae [22]): 0.016 µg/mL (≈ 0.0289 µM)
MIC (Streptococcus pneumoniae [23]): 0.03 µg/mL (≈ 0.0541 µM)
MIC (Streptococcus pneumoniae [24]): 0.03 µg/mL (≈ 0.0541 µM)
MIC (Streptococcus pneumoniae [25]): 0.016 µg/mL (≈ 0.0289 µM)
MIC (Streptococcus pneumoniae [26]): 0.03 µg/mL (≈ 0.0541 µM)
MIC (Streptococcus pneumoniae [27]): 0.03 µg/mL (≈ 0.0541 µM)
MIC (Streptococcus pneumoniae [28]): 2 µg/mL (≈ 3.61 µM)
MIC (Streptococcus pneumoniae [29]): 1 µg/mL (≈ 1.8 µM)
MIC (Streptococcus pneumoniae [30]): 2 µg/mL (≈ 3.61 µM)
MIC (Streptococcus pneumoniae [31]): 1 µg/mL (≈ 1.8 µM)
MIC (Streptococcus pneumoniae [32]): 1 µg/mL (≈ 1.8 µM)
MIC (Streptococcus pneumoniae [33]): 2 µg/mL (≈ 3.61 µM)
MIC (Streptococcus pneumoniae [34]): 0.03 µg/mL (≈ 0.0541 µM)
MIC (Streptococcus pneumoniae [35]): 0.06 µg/mL (≈ 0.108 µM)
MIC (Streptococcus pneumoniae [36]): 0.06 µg/mL (≈ 0.108 µM)
MIC (Streptococcus pneumoniae [37]): 0.03 µg/mL (≈ 0.0541 µM)
MIC (Streptococcus pneumoniae [38]): 0.06 µg/mL (≈ 0.108 µM)
